Compounds with a hit are over-represented: about 2.9% of the library has one in this group of screens.
MC4R antagonist = MC4R antagonists of cAMP signaling, primary screen, cell-based, TR-FRET, antagonist arm of biased-ligand search | Melanocortin receptor 4 (Homo sapiens), P32245 | MC4R-expressing cells, MTII-stimulated cAMP, LANCE TR-FRET | inhibition, % at 6.5 µM | actives 0.48% (n = 360,000);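 active means inhibition above its plate's cutoff, the mean of tested wells on that plate plus 3 SD, cut at about 29% in these data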
Target sequence (P32245 whole entry, looked up): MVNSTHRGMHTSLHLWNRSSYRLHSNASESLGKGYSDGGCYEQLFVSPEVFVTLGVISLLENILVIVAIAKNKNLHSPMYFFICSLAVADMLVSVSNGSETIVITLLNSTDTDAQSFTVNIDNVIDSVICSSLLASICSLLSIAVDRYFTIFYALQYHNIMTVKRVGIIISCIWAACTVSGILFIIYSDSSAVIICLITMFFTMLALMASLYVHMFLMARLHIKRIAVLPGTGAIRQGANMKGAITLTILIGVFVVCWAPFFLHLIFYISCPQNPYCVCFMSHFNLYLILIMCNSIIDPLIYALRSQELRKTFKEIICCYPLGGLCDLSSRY
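Material: U2OS-MC4R stable cell line | Reagent: Melanotan II challenge after compound preincubation | Doses: One concentration, 6.5 µM nominal | Incubation: 30-min compound preincubation, 1-h Melanotan II challenge, 1-h detection, room temperature | Signal: TR-FRET cAMP assay | Replicates: One well per compound, no replicates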
GalR3 antag = GalR3 antagonists in HEK293 cells, primary screen, cell-based, fluorescence readout. Galanin receptor type 3 (Homo sapiens), O60755. HEK293 GalR3-CNG cAMP membrane potential fluorescence; galR3 body fused to GalR1 C-terminus. inhibition, % at 3 µM. actives 0.44% (n = 360,000);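 active means inhibition above the screen-wide average plus 3 SD, cut at about 13% in these data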;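 further: forskolin and galanin both at EC90 stimulate the cells; cAMP rise reported by CNG channel membrane potential dye signal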
Target sequence (O60755 1-299 limits assumed): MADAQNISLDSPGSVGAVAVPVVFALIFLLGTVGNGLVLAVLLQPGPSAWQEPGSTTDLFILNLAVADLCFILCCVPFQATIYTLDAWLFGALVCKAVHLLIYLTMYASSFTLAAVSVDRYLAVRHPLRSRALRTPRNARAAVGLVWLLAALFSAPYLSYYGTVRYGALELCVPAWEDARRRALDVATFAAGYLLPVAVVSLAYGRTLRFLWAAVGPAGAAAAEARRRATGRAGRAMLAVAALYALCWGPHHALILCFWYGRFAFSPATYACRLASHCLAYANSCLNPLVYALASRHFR
H9c2 TAG inh = inhibitors of triacylglycerol accumulation, primary screen, cell-based, uHTS, fluorescence, H9c2; AID 651582, 2012; H9c2 cells, Nile Red lipid (TAG) fluorescence; cells loaded with 200 µM oleic acid; inhibition, % at 12.5 µM; actives 0.66% (n = 230,000);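 active means pattern-corrected inhibition of lipid staining of at least 50% with the nuclear-stain viability signal not falling by more than 50%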
Calb FLC = C. albicans growth inhibition with fluconazole, primary screen, CaCi-2 strain, Alamar Blue fluorescence; C. albicans CaCi-2 + fluconazole, 48 h; growth inhibition, % (no concentration beside the values); actives 0.57% (n = 300,000);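 active means growth inhibition above about 58% in most replicates, limit read from the data, passing the limit was not always enough; inconclusive means exactly half the replicates above a set limit; inactive means most replicates below a set limit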;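 further: all wells also contain fluconazole at 8 µg/ml as a sub-toxic cotreatment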
Efflux pump mplx = inhibitors of Candida efflux pumps in yeast, primary screen, S. cerevisiae, Nile Red, multiplex. S. cerevisiae Candida pump triplex. inhibition, % at 10 µM. actives 0.44% (n = 330,000). AID 485275, 2010;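 active means plate passing quality check with inhibition over a set limit, or well fluorescence over plate mean plus 4 SD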;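 further: Nile Red retained in pooled yeast measured as flow cytometry median fluorescence; higher means more Nile Red kept so more efflux inhibition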
MC4R ag barr = MC4R agonists recruiting beta-arrestin, primary screen, cell-based, luminescence, agonist arm of biased-ligand search | actives 0.98% (n = 360,000) | activation, % at 8.9 µM | Melanocortin receptor 4 (Homo sapiens), P32245 | U2OS MC4R beta-arrestin complementation; percent of melanotan II response, DMSO zero | AID 540308, 2011;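 active means activation above a per-plate cutoff, the mean activation of sample wells on that plate plus 3 SD, cut at about 8% in these data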
H9c2 TAG conf = triacylglycerol accumulation inhibitors, retest, confirmation, cell-based, single concentration, Nile Red fluorescence, H9c2 | shares compounds with H9c2 TAG inh | H9c2 lipid accumulation; cells loaded with 200 µM oleic acid | inhibition, % at 12.5 µM | actives 71% (n = 990) | AID 651629, 2012;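 active means mean inhibition across replicates of 40% or more; inactive means mean inhibition below 40%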
A number is an active result; n = inactive; u = inconclusive; x = no result given.

SMILES	MC4R antagonist	GalR3 antag	H9c2 TAG inh	Calb FLC	Efflux pump mplx	MC4R ag barr	H9c2 TAG conf
CN1CCN(c2ccc([N+](=O)[O-])cc2C(=O)c2ccc(Cl)cc2)CC1	n	n	54	n	n	n	49
O=C(Cc1n[nH]c(=O)c2ccccc12)OCC(=O)c1ccc(F)cc1	n	n	n	n	n	n	x
COc1ccc(OC)c(C2CC(c3ccccc3)=NN2C(=S)Nc2ccccc2)c1 (stereo not given)	n	n	52	n	n	n	50
CCC(=O)Nc1c(-c2ccc(OC)cc2)c(=O)c2ccccc2n1C	n	n	61.0	n	n	n	n
C=CS(=O)(=O)N(C(=C)C(=O)OC)S(C)(=O)=O	x	n	x	x	x	x	x
Cc1ccc(S(=O)(=O)N2C[C@]3(O)C[C@@H]4C(=O)N(c5ccccc5)C(=O)[C@@H]4C[C@]3(OC(=O)NCC3CCCCC3)C2)cc1	n	n	n	x	x	n	x
CC(=O)Nc1nnc(-c2ccco2)o1	n	n	n	n	n	n	x
CCOc1ccc(CN(C)C(=O)CCl)cc1	n	n	57.7	n	n	n	79.8
Nc1ccc(C#Cc2c(-c3ccsc3)oc3ccc(N4CCOCC4)cc23)cc1	n	n	50.9	n	n	n	53.0
NC(Cc1ccc(C(F)(F)F)cc1)c1csc(Nc2ccccn2)n1 (stereo not given)	n	n	n	x	x	n	x
OC(c1ccc(F)c(F)c1)c1nc(-c2cccc(F)c2)cs1 (stereo not given)	n	n	n	x	x	n	x
CCC(C)NCC(=O)Nc1ccc(-c2nc3cc(NC(=O)CNC(C)CC)ccc3o2)cc1 (stereo not given)	n	n	53	x	n	n	n
CCN(CC)S(=O)(=O)c1ccc(N2CCOCC2)c(NC(=O)c2[nH]c(C)c(C(C)=O)c2C)c1	n	n	68.9	x	n	n	75.3
O=C1Nc2ccc(Br)cc2/C1=N\N=C\C1=C(N2CCOCC2)C(=C/c2ccccc2)/CC1	n	n	84.5	x	x	n	136.4
Cc1ccc2c(c1)N(C(=O)CCC(=O)NCCCN1CCN(C)CC1)CCO2	n	x	n	n	n	n	x
COc1ccccc1-c1sc2cc3c(cc2c1-c1ccc(O)cc1)OCO3	n	n	n	x	n	n	x
Cc1nc2ccc(NC(=O)Cc3ccc(Br)cc3)cc2s1	n	n	n	n	n	n	x
Cc1ccccc1NS(=O)(=O)c1ccc(N2CCCC2=O)cc1	n	n	57.9	n	n	n	n
COCCCn1c(C(=O)Nc2ccc3c(c2)OCO3)cc2c(=O)n3cccc(C)c3nc21	n	n	69	x	x	n	n
COc1cccc(/C=N/NC(=O)CSc2cccc3cccnc23)c1	n	n	61	n	n	n	56
CCc1c(C(=O)OCc2ccccc2)[nH]c(C)c1C	n	n	n	n	n	n	x
CCOCC(=O)NC1CCc2cc(OC)c(OC)c(OC)c2-c2ccc(SC)c(=O)cc21 (stereo not given)	n	n	54	x	x	n	n
CN(C)C(=O)c1cc2c(c(-c3cccc(C4=CCCCC4)c3)n1)[C@@H](CCO)N(S(=O)C(C)(C)C)C2 (stereo not given in full)	x	n	x	x	x	x	x
OCCN1CCN(c2nccn3ccnc23)CC1	n	n	n	x	x	n	x
Cc1occc1C(=O)NC(C)CCc1ccccc1 (stereo not given)	n	n	51	n	n	n	54
SMILES	MC4R antagonist	GalR3 antag	H9c2 TAG inh	Calb FLC	Efflux pump mplx	MC4R ag barr	H9c2 TAG conf
CN(C)Cc1ncccc1Oc1nc2cc(-c3cccc(Cl)c3)sc2c(=O)n1C	n	n	n	x	x	n	x
O=C(Nc1ccc(S(=O)(=O)N2CCOCC2)cc1)c1ccc([N+](=O)[O-])s1	n	n	94	x	n	n	89
CCCCCCCC(=O)Nc1cc(C(=O)NCCC)ccc1N1CCC2(CC1)CC(c1cccc(Br)c1)=NO2	n	n	70	n	x	n	61
CN(C)CCNC(=O)C(=O)Nc1ccc2c(c1)N(S(=O)(=O)c1cccs1)CCC2	n	n	53.7	n	n	n	54.0
O=C(Cc1n[nH]c(=O)c2ccccc12)OCC(=O)c1ccc2c(c1)OCCO2	n	n	80.9	n	n	n	56.1
CCOC(=O)CSc1cccc2cccnc12	n	n	96	n	n	n	41
O=c1n(Cc2ccccc2)c(O)c2n1Cc1ccccc1N=C2c1ccc(C(F)(F)F)cc1	x	n	x	x	x	x	x
COC(=O)c1ccc(/C=C/c2c(-c3ccsc3)oc3ccc(N4CCOCC4)cc23)cc1	n	n	59.8	n	n	n	54.3
O=C(CC(=O)c1ccccc1)c1ccccc1	n	n	n	x	x	n	x
Cc1ccc(NC(=O)CSc2nc3ccc(Nc4nc(N5CCOCC5)nc(N5CCOCC5)n4)cc3s2)cc1	n	n	84	n	n	n	86
CN(CCCn1cnc2c(OCc3ccccc3)ncnc21)Cc1ccco1	n	n	n	x	x	n	x
CCOc1ccc(S(=O)(=O)Nc2ccc(O)c(Sc3ncn[nH]3)c2)cc1	n	n	n	n	n	n	x
N#Cc1cn(-c2ccccc2)nc1-c1ccc2c(c1)OCCO2	n	n	59	n	n	n	n
CC(=O)Nc1ccc(NC2=Nc3ccccc3N3C2=Nc2c(c(C)nn2-c2ccccc2)C3c2ccccc2)cc1 (stereo not given)	n	n	54.1	n	n	n	43.4
COc1cc(C#Cc2c(-c3cncn3C)n(C)c3ccc(-c4ccc(OC)c(OC)c4)cc23)cc(OC)c1	n	n	70	x	n	n	69
COc1cc(C#Cc2c(-c3cncn3C)n(C)c3ccc(-c4ccc5cc[nH]c5c4)cc23)cc(OC)c1	n	n	82	x	n	n	74
Cc1cc(C(=O)NC2CC(C)(C)Cc3c2cnn3-c2ccccc2)n(C)n1 (stereo not given)	n	n	n	n	n	n	x
O=C(c1ccc(Cl)cc1)c1cc([N+](=O)[O-])ccc1N1CCOCC1	n	n	n	u	n	n	x
CCOc1ccc2nc(-c3ccccc3)nc(SCC(=O)Nc3ncc(C)s3)c2c1	n	n	82.9	n	n	n	81.1
CC(C(=O)O)N1C(=O)/C(=C/C=C/c2ccco2)SC1=S (stereo not given)	n	n	n	n	n	n	x
O=C(NCc1ccc2c(c1)OCO2)c1cc(-c2ccccn2)nc2ccccc12	n	n	53	n	n	n	n
CN[C@@H](CO)C(=O)NC[C@H]1O[C@@H](n2cc(C)c(=O)[nH]c2=O)C[C@@H]1O	n	n	n	x	x	n	x
